Assay results from ChEMBL document CHEMBL1629690, “Development of hexadecyloxypropyl tenofovir (CMX157) for treatment of infection caused by wild-type and nucleoside/nucleotide-resistant HIV” (Antimicrob Agents Chemother, 2010).

Test system: Human immunodeficiency virus 1
Assay: Antiviral activity against HIV1 isolate 188 harboring reverse transcriptase T215Y/M184V mutant gene by phenosense assay relative to wild type
Type: functional
Conditions: not given
In short: (§1)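 Recombinant-virus PhenoSense HIV assay run on a panel of 30 NRTI-resistant HIV-1 mutants and two wild-type viruses. Each virus is tested across increasing drug concentrations to give an inhibition curve and EC50. Fold change is the test recombinant EC50 divided by the EC50 of the drug-sensitive wild-type reference virus.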

Compound | fold change (FC)
Nc1nc(NC2CC2)c2ncn([C@H]3C=C[C@@H](CO)C3)c2n1 [ABACAVIR] | 4.3

Test system: Human immunodeficiency virus 1
Assay: Antiviral activity against HIV1 isolate 204 harboring reverse transcriptase M41L/L210W/T215Y/M184V mutant gene by phenosense assay
Type: functional, organism-based
Conditions: Human immunodeficiency virus 1, isolate 204
In short: (§2)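 PhenoSense HIV recombinant virus assay: patient-derived HIV-1 with major NRTI resistance mutations tested against increasing drug concentrations to give inhibition curves. EC50 is the concentration giving 50% inhibition. Fold change is the test recombinant EC50 divided by the EC50 of a drug-sensitive wild-type reference virus. Panel of 30 NRTI-resistant isolates plus two wild-type viruses.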

Compound | EC50 [µM]
Nc1nc(NC2CC2)c2ncn([C@H]3C=C[C@@H](CO)C3)c2n1 [ABACAVIR] | 8.9

Test system: Human immunodeficiency virus 1
Assay: Antiviral activity against HIV1 isolate 203 harboring reverse transcriptase M41L/L210W/T215Y/M184V mutant gene by phenosense assay relative to wild type
Type: functional
Conditions: not given
In short: as §2

Compound | fold change (FC)
Nc1nc(NC2CC2)c2ncn([C@H]3C=C[C@@H](CO)C3)c2n1 [ABACAVIR] | 4.6

Test system: Human immunodeficiency virus 1
Assay: Antiviral activity against HIV1 isolate 206 harboring reverse transcriptase D67N/K70R mutant gene by phenosense assay
Type: functional, organism-based
Conditions: Human immunodeficiency virus 1, isolate 206
In short: as §2

Compound | EC50 [µM]
Nc1nc(NC2CC2)c2ncn([C@H]3C=C[C@@H](CO)C3)c2n1 [ABACAVIR] | 2.5

Test system: Human immunodeficiency virus 1
Assay: Antiviral activity against HIV1 isolate 203 harboring reverse transcriptase M41L/L210W/T215Y/M184V mutant gene by phenosense assay
Type: functional, organism-based
Conditions: Human immunodeficiency virus 1, isolate 203
In short: as §2

Compound | EC50 [µM]
Nc1nc(NC2CC2)c2ncn([C@H]3C=C[C@@H](CO)C3)c2n1 [ABACAVIR] | 8.2

Test system: Human immunodeficiency virus 1
Assay: Antiviral activity against HIV1 isolate 166 harboring reverse transcriptase L74V mutant gene obtained as site-directed mutant of NL4-3 by phenosense assay
Type: functional, organism-based
Conditions: Human immunodeficiency virus 1, isolate 166
In short: as §1

Compound | EC50 [µM]
Nc1nc(NC2CC2)c2ncn([C@H]3C=C[C@@H](CO)C3)c2n1 [ABACAVIR] | 3.3

Test system: Human immunodeficiency virus 1
Assay: Antiviral activity against HIV1 isolate 194 harboring reverse transcriptase M41L/T215Y/M184V mutant gene by phenosense assay
Type: functional, organism-based
Conditions: Human immunodeficiency virus 1, isolate 194
In short: as §1

Compound | EC50 [µM]
Nc1nc(NC2CC2)c2ncn([C@H]3C=C[C@@H](CO)C3)c2n1 [ABACAVIR] | 9.6

Test system: Human immunodeficiency virus 1
Assay: Antiviral activity against HIV1 isolate 220 harboring reverse transcriptase K70E/M184V mutant gene by phenosense assay
Type: functional, organism-based
Conditions: Human immunodeficiency virus 1, isolate 220
In short: as §2

Compound | EC50 [µM]
Nc1nc(NC2CC2)c2ncn([C@H]3C=C[C@@H](CO)C3)c2n1 [ABACAVIR] | 10

Test system: Human immunodeficiency virus 1
Assay: Antiviral activity against HIV1 isolate 058 harboring reverse transcriptase M41L/D67N/K70R/L210W/T215F/K219Q mutant gene by phenosense assay relative to wild type
Type: functional
Conditions: not given
In short: as §1

Compound | fold change (FC)
Nc1nc(NC2CC2)c2ncn([C@H]3C=C[C@@H](CO)C3)c2n1 [ABACAVIR] | 4.4

Test system: Human immunodeficiency virus 1
Assay: Antiviral activity against HIV1 isolate 069 harboring reverse transcriptase D67E/T69SSG/V75M/M184V/L210W/T215Y mutant gene by phenosense assay
Type: functional, organism-based
Conditions: Human immunodeficiency virus 1, isolate 069
In short: as §1

Compound | EC50 [µM]
Nc1nc(NC2CC2)c2ncn([C@H]3C=C[C@@H](CO)C3)c2n1 [ABACAVIR] | 47

Test system: Human immunodeficiency virus 1
Assay: Antiviral activity against HIV1 isolate 220 harboring reverse transcriptase K70E/M184V mutant gene by phenosense assay relative to wild type
Type: functional
Conditions: not given
In short: as §2

Compound | fold change (FC)
Nc1nc(NC2CC2)c2ncn([C@H]3C=C[C@@H](CO)C3)c2n1 [ABACAVIR] | 5.9

Test system: Human immunodeficiency virus 1
Assay: Antiviral activity against HIV1 isolate 153 harboring reverse transcriptase L74V mutant gene by phenosense assay relative to wild type
Type: functional
Conditions: not given
In short: as §1

Compound | fold change (FC)
Nc1nc(NC2CC2)c2ncn([C@H]3C=C[C@@H](CO)C3)c2n1 [ABACAVIR] | 1.9

Test system: Human immunodeficiency virus 1
Assay: Antiviral activity against HIV1 isolate 066 harboring reverse transcriptase 184V mutant gene by phenosense assay
Type: functional, organism-based
Conditions: Human immunodeficiency virus 1, isolate 066
In short: as §1

Compound | EC50 [µM]
Nc1nc(NC2CC2)c2ncn([C@H]3C=C[C@@H](CO)C3)c2n1 [ABACAVIR] | 4.8

Test system: Human immunodeficiency virus 1
Assay: Antiviral activity against HIV1 isolate 185 harboring reverse transcriptase T215Y mutant gene by phenosense assay
Type: functional, organism-based
Conditions: Human immunodeficiency virus 1, isolate 185
In short: as §1

Compound | EC50 [µM]
Nc1nc(NC2CC2)c2ncn([C@H]3C=C[C@@H](CO)C3)c2n1 [ABACAVIR] | 3.7

Test system: Human immunodeficiency virus 1
Assay: Antiviral activity against HIV1 isolate 217 harboring reverse transcriptase D67N/K70E/M184V mutant gene by phenosense assay
Type: functional, organism-based
Conditions: Human immunodeficiency virus 1, isolate 217
In short: as §2

Compound | EC50 [µM]
Nc1nc(NC2CC2)c2ncn([C@H]3C=C[C@@H](CO)C3)c2n1 [ABACAVIR] | 5.1

Test system: Human immunodeficiency virus 1
Assay: Antiviral activity against HIV1 isolate 160 harboring reverse transcriptase S68G/V75(I/T)/F77L/Y115F/F116Y /Q151M mutant gene by phenosense assay relative to wild type
Type: functional
Conditions: not given
In short: as §1

Compound | fold change (FC)
Nc1nc(NC2CC2)c2ncn([C@H]3C=C[C@@H](CO)C3)c2n1 [ABACAVIR] | 19

Test system: Human immunodeficiency virus 1
Assay: Antiviral activity against HIV1 isolate 201 harboring reverse transcriptase M41L/L210W/T215Y mutant gene by phenosense assay
Type: functional, organism-based
Conditions: Human immunodeficiency virus 1, isolate 201
In short: as §1

Compound | EC50 [µM]
Nc1nc(NC2CC2)c2ncn([C@H]3C=C[C@@H](CO)C3)c2n1 [ABACAVIR] | 4.2

Test system: Human immunodeficiency virus 1
Assay: Antiviral activity against HIV1 isolate 201 harboring reverse transcriptase M41L/L210W/T215Y mutant gene by phenosense assay relative to wild type
Type: functional
Conditions: not given
In short: as §2

Compound | fold change (FC)
Nc1nc(NC2CC2)c2ncn([C@H]3C=C[C@@H](CO)C3)c2n1 [ABACAVIR] | 2.4

Test system: Human immunodeficiency virus 1
Assay: Antiviral activity against HIV1 isolate 206 harboring reverse transcriptase D67N/K70R mutant gene by phenosense assay relative to wild type
Type: functional
Conditions: not given
In short: as §2

Compound | fold change (FC)
Nc1nc(NC2CC2)c2ncn([C@H]3C=C[C@@H](CO)C3)c2n1 [ABACAVIR] | 1.4

Test system: Human immunodeficiency virus 1
Assay: Antiviral activity against HIV1 isolate 069 harboring reverse transcriptase D67E/T69SSG/V75M/M184V/L210W/T215Y mutant gene by phenosense assay relative to wild type
Type: functional
Conditions: not given
In short: as §1

Compound | fold change (FC)
Nc1nc(NC2CC2)c2ncn([C@H]3C=C[C@@H](CO)C3)c2n1 [ABACAVIR] | 26

Test system: Human immunodeficiency virus 1
Assay: Antiviral activity against HIV1 isolate 200 harboring reverse transcriptase M41L/L210W/T215Y mutant gene by phenosense assay
Type: functional, organism-based
Conditions: Human immunodeficiency virus 1, isolate 200
In short: as §1

Compound | EC50 [µM]
Nc1nc(NC2CC2)c2ncn([C@H]3C=C[C@@H](CO)C3)c2n1 [ABACAVIR] | 5

Test system: Human immunodeficiency virus 1
Assay: Antiviral activity against HIV1 isolate 066 harboring reverse transcriptase 184V mutant gene by phenosense assay relative to wild type
Type: functional
Conditions: not given
In short: as §1

Compound | fold change (FC)
Nc1nc(NC2CC2)c2ncn([C@H]3C=C[C@@H](CO)C3)c2n1 [ABACAVIR] | 2.7

Test system: Human immunodeficiency virus 1
Assay: Antiviral activity against HIV1 isolate 162 harboring reverse transcriptase A62V/V75I/F77L/Y115F/F116Y/Q151M/M184V mutant gene by phenosense assay relative to wild type
Type: functional
Conditions: not given
In short: as §1

Compound | fold change (FC)
Nc1nc(NC2CC2)c2ncn([C@H]3C=C[C@@H](CO)C3)c2n1 [ABACAVIR] | >29

Test system: Human immunodeficiency virus 1
Assay: Antiviral activity against HIV1 isolate 180 harboring reverse transcriptase K65R mutant gene obtained as site-directed mutant of NL4-3 by phenosense assay
Type: functional, organism-based
Conditions: Human immunodeficiency virus 1, isolate 180
In short: as §1

Compound | EC50 [µM]
Nc1nc(NC2CC2)c2ncn([C@H]3C=C[C@@H](CO)C3)c2n1 [ABACAVIR] | 4.6

Test system: Human immunodeficiency virus 1
Assay: Antiviral activity against HIV1 isolate 063 harboring reverse transcriptase M41L/D67N/K70R/M184V/L210W/T215Y/K219E mutant gene by phenosense assay
Type: functional, organism-based
Conditions: Human immunodeficiency virus 1, isolate 063
In short: as §1

Compound | EC50 [µM]
Nc1nc(NC2CC2)c2ncn([C@H]3C=C[C@@H](CO)C3)c2n1 [ABACAVIR] | 14

Test system: Human immunodeficiency virus 1
Assay: Antiviral activity against HIV1 isolate 185 harboring reverse transcriptase T215Y mutant gene by phenosense assay relative to wild type
Type: functional
Conditions: not given
In short: as §1

Compound | fold change (FC)
Nc1nc(NC2CC2)c2ncn([C@H]3C=C[C@@H](CO)C3)c2n1 [ABACAVIR] | 2.1

Test system: Human immunodeficiency virus 1
Assay: Antiviral activity against HIV1 isolate 194 harboring reverse transcriptase M41L/T215Y/M184V mutant gene by phenosense assay relative to wild type
Type: functional
Conditions: not given
In short: as §1

Compound | fold change (FC)
Nc1nc(NC2CC2)c2ncn([C@H]3C=C[C@@H](CO)C3)c2n1 [ABACAVIR] | 5.4

Test system: Human immunodeficiency virus 1
Assay: Antiviral activity against HIV1 isolate 174 harboring reverse transcriptase M184V mutant gene obtained as site-directed mutant of NL4-3 by phenosense assay relative to wild type
Type: functional
Conditions: not given
In short: as §1

Compound | fold change (FC)
Nc1nc(NC2CC2)c2ncn([C@H]3C=C[C@@H](CO)C3)c2n1 [ABACAVIR] | 2.6

Test system: Human immunodeficiency virus 1
Assay: Antiviral activity against HIV1 isolate 166 harboring reverse transcriptase L74V mutant gene obtained as site-directed mutant of NL4-3 by phenosense assay relative to wild type
Type: functional
Conditions: not given
In short: as §1

Compound | fold change (FC)
Nc1nc(NC2CC2)c2ncn([C@H]3C=C[C@@H](CO)C3)c2n1 [ABACAVIR] | 1.9

Test system: Human immunodeficiency virus 1
Assay: Antiviral activity against HIV1 isolate 215 harboring reverse transcriptase D67N/K70E mutant gene by phenosense assay relative to wild type
Type: functional
Conditions: not given
In short: as §2

Compound | fold change (FC)
Nc1nc(NC2CC2)c2ncn([C@H]3C=C[C@@H](CO)C3)c2n1 [ABACAVIR] | 1.4

Test system: Human immunodeficiency virus 1
Assay: Antiviral activity against HIV1 isolate 057 expressing wild type reverse transcriptase gene by phenosense assay
Type: functional, organism-based
Conditions: Human immunodeficiency virus 1, isolate 057
In short: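 In the PhenoSense recombinant virus assay, virus was tested against increasing drug concentrations. EC50 came from the inhibition curve and was compared with a drug-sensitive reference virus.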

Compound | EC50 [µM]
Nc1nc(NC2CC2)c2ncn([C@H]3C=C[C@@H](CO)C3)c2n1 [ABACAVIR] | 1.7

Test system: Human immunodeficiency virus 1
Assay: Antiviral activity against HIV1 isolate 212 harboring reverse transcriptase L210W/T215Y mutant gene by phenosense assay relative to wild type
Type: functional
Conditions: not given
In short: as §2

Compound | fold change (FC)
Nc1nc(NC2CC2)c2ncn([C@H]3C=C[C@@H](CO)C3)c2n1 [ABACAVIR] | 2.1

Test system: Human immunodeficiency virus 1
Assay: Antiviral activity against HIV1 isolate 204 harboring reverse transcriptase M41L/L210W/T215Y/M184V mutant gene by phenosense assay relative to wild type
Type: functional
Conditions: not given
In short: as §2

Compound | fold change (FC)
Nc1nc(NC2CC2)c2ncn([C@H]3C=C[C@@H](CO)C3)c2n1 [ABACAVIR] | 5

Test system: Human immunodeficiency virus 1
Assay: Antiviral activity against HIV1 isolate 063 harboring reverse transcriptase M41L/D67N/K70R/M184V/L210W/T215Y/K219E mutant gene by phenosense assay relative to wild type
Type: functional
Conditions: not given
In short: as §1

Compound | fold change (FC)
Nc1nc(NC2CC2)c2ncn([C@H]3C=C[C@@H](CO)C3)c2n1 [ABACAVIR] | 7.9

Test system: Human immunodeficiency virus 1
Assay: Antiviral activity against HIV1 isolate 211 harboring reverse transcriptase D67N/K70R/T215F/K219E/M184V mutant gene by phenosense assay
Type: functional, organism-based
Conditions: Human immunodeficiency virus 1, isolate 211
In short: as §2

Compound | EC50 [µM]
Nc1nc(NC2CC2)c2ncn([C@H]3C=C[C@@H](CO)C3)c2n1 [ABACAVIR] | 7.7
